In general, IC50 refers to the concentration at which inhibition is half-maximal. In general, AUC refers to concentration integrated over time. Read a low AUC as less exposure. By half-life is commonly meant how long it takes for the measured level to halve. A higher half-life goes with slow loss. By bioavailability is commonly meant dose-corrected exposure relative to a reference, in per cent.

The target in series [1] is T1, Inhibitor of nuclear factor kappa-B kinase subunit beta (Homo sapiens, UniProt O14920).
T1 sequence (O14920 whole entry): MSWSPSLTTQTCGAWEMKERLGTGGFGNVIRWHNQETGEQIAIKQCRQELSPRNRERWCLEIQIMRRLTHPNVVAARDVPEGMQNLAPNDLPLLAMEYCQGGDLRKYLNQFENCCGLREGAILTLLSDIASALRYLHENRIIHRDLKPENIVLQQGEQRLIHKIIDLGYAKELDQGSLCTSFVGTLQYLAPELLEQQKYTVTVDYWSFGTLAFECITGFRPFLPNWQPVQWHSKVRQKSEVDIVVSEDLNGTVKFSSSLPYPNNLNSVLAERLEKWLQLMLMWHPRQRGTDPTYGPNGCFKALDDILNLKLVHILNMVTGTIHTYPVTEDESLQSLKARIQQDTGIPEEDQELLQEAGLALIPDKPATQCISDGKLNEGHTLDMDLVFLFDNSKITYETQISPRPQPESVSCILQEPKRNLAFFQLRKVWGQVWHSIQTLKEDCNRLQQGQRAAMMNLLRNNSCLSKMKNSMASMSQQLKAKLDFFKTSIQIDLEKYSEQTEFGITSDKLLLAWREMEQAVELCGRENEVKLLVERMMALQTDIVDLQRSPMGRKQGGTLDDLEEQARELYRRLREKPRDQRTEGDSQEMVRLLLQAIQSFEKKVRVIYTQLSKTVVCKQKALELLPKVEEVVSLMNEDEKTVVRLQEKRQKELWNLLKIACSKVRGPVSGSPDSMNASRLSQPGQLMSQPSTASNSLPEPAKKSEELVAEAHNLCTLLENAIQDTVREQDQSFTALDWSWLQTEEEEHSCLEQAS
As to the kind of experiment: Inhibition of recombinant human C-terminal GST-tagged IKKbeta (1 to 737 residues) expressed in baculovirus expression system using GST-IkBalpha substrate measured after 30 mins by TR-FRET assay. In outline:
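IKK pIC50 values are the mean of more than 2 determinations unless noted otherwise. Compounds were tested as racemic mixtures.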
For orientation: In TR-FRET formats the signal depends on donor and acceptor labels being close together.

Series [2] can be described thus: Kinetic aqueous solubility of the compound by UV-HPLC analysis. To be noted: buffer; read-out: Kinetic_solubility. Type of series: physicochemical.
Series [3] can be described thus: Permeability of the compound by PAMPA. The note with it: read-out: permeability. The class given is ADME. (The PAMPA barrier holds no transporters, so it reflects passive diffusion.)
Series [4] concerns the target T1, Inhibitor of nuclear factor kappa-B kinase subunit beta. As to the kind of experiment: Inhibition of IKKbeta in human CD14-positive monocytes assessed as reduction in LPS-stimulated TNFalpha secretion preincubated for 30 mins followed by LPS stimulation and measured after 24 hrs by Alpha screen assay. The class given is cell-based. In general terms: Alpha assays give light when donor and acceptor beads are brought close together.

A short description of series [5]: AUC in Sprague-Dawley rat at 2.1 mg/kg, po. The class given is ADME, organism-based. The note with it: in vivo. In outline:
(§1)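 Male Sprague Dawley rats, n=2 (n=3 for one compound). The i.v. leg used 5% DMSO with 20% Cavitron and the oral leg 5% DMSO with 6% Cavitron. Oral doses were 2 mg/kg, or 2.1 mg/kg where stated. The i.v. dose was 1 mg/kg. Clearance is plasma clearance.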

A short description of series [6]: Plasma clearance in Sprague-Dawley rat at 2.1 mg/kg, po or 1 mg/kg, iv. Type of series: ADME, organism-based. In outline:
as §1

Series [7] can be described thus: Volume of distribution at steady state in Sprague-Dawley rat at 2.1 mg/kg, po or 1 mg/kg, iv. The class given is ADME, organism-based. The note with it: in vivo, read-out: Vdss. In outline:
as §1

Series [8] can be described thus: Half life in Sprague-Dawley rat at 2.1 mg/kg, po or 1 mg/kg, iv. The note with it: in vivo. The class given is ADME, organism-based. In outline:
as §1

Series [9] in a line: Oral bioavailability in Sprague-Dawley rat at 2.1 mg/kg. The note with it: in vivo. The class given is ADME, organism-based. In outline: as §1

≈ marks a conversion by molar mass, not a printed value.

As to `CN(C)CCS(=O)(=O)N1CCC(c2c[nH]c3c(C(N)=O)cc(-c4ccccc4)cc23)CC1`, the IC50 is 10 nM in series [1] and 500 nM in [4]. The solubility kinetic in [2] is 8 µM (≈ 3.64 µg/mL). Besides, the Papp in series [3] was 27 ×10⁻⁶ cm/s. The AUC in series [5] came to 2080 ng·h/mL. Moreover, the clearance in series [6] was 7.43 mL/min/kg. Moreover, the Vd in series [7] is 0.84 L/kg. Further, in series [8], the half-life was 1.75 h. This molecule also returned a bioavailability in series [9] of 46%.

(Values after ChEMBL document CHEMBL4325919, “3,5-Disubstituted-indole-7-carboxamides as IKKβ Inhibitors: Optimization of Oral Activity via the C3 Substituent” (ACS Med Chem Lett, 2018).)
